Measurements as given in ChEMBL document CHEMBL1134291, “The synthesis of a prodrug of doxorubicin designed to provide reduced systemic toxicity and greater target efficacy” (J Med Chem, 2001).
Where a SMILES comes first, the peptide text is derived from it. The star is where a group is joined. X1 = COc1cccc2c1C(=O)c1c(O)c3c(c(O)c1C2=O)C[C@@](O)(C(=O)CO)C[C@@H]3OC1CC(N*)C(O)C(C)O1

Columns and labels:
LNCaP [1] = test: Percentage PSA reduction relative to vehicle control following intraperitoneal injection of conjugate dose for 5 consecutive days to nude mice bearing LNCaP tumor xenografts; format: functional, Homo sapiens
LNCaP [2] = test: Concentration required to kill 50% of tumor cells in PSA producing LNCaP human prostate cancer cell line; format: functional, cell-based
DuPro = test: Concentration required to kill 50% of tumor cells in PSA nonproducing DuPRO human prostate cancer cell line; format: functional, cell-based
PSA = test: Time required for PSA to hydrolyze 50% (t1/2); format: ADME; settings: PSA (enzyme)
Mus musculus [3] = test: Percentage weight reduction relative to vehicle control following intraperitoneal (ip) injection of conjugate dose for 5 consecutive days to nude mice bearing LNCaP tumor xenografts( 21.7 umol/kg dose)
Mus musculus [4] = test: Maximum nonlethal drug dose which could be administered (ip) to non tumor bearing nude mice for 5 consecutive days; format: functional
Mus musculus [5] = test: Percentage weight reduction relative to vehicle control following intraperitoneal (ip) injection of conjugate dose for 5 consecutive days to nude mice bearing LNCaP tumor xenografts(14.8 umol/kg dose); format: functional
Mus musculus [6] = test: Percentage weight reduction relative to vehicle control following intraperitoneal (ip) injection of conjugate dose for 5 consecutive days to nude mice bearing LNCaP tumor xenografts(18.9 umol/kg dose); format: functional
Mus musculus [7] = test: Percentage weight reduction relative to vehicle control following intraperitoneal (ip) injection of conjugate dose for 5 consecutive days to nude mice bearing LNCaP tumor xenografts( 22.7 umol/kg dose); format: functional
Outline: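 Nude mice carrying xenografts of PSA-secreting human prostate LNCaP cells received the conjugate intraperitoneally once daily for 5 consecutive days. Circulating PSA and tumor weight were each expressed as percent reduction against vehicle-treated controls.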

Mus musculus [8] = test: Percentage weight reduction relative to vehicle control following intraperitoneal (ip) injection of conjugate dose for 5 consecutive days to nude mice bearing LNCaP tumor xenografts( 29.0 umol/kg dose); format: functional

SMILES | Reduction (LNCaP [1]) [%] | EC50 (LNCaP [2]) [µM] | EC50 (DuPro) [µM] | half-life (PSA) [min] | Reduction (Mus musculus [3]) [%] | MTD (Mus musculus [4]) [µM/kg] | Reduction (Mus musculus [5]) [%] | Reduction (Mus musculus [6]) [%] | Reduction (Mus musculus [7]) [%] | Reduction (Mus musculus [8]) [%]
COc1cccc2c1C(=O)c1c(O)c3c(c(O)c1C2=O)C[C@@](O)(C(=O)CO)C[C@@H]3OC1CC(NC(=O)[C@H](CC(C)C)NC(=O)[C@H](CO)NC(=O)[C@@H](CCC(N)=O)NC(=O)[C@@H](NC(=O)[C@H](CO)NC(=O)[C@H](C)NC(=O)C2CC(O)CN2C(=O)CCC(=O)O)C2CCCCC2)C(O)C(C)O1 (stereo not given in full) | 94 | 5.7 | 100 | 55 | 72 | 28.9 | – | – | – | –
COc1cccc2c1C(=O)c1c(O)c3c(c(O)c1C2=O)C[C@@](O)(C(=O)CO)C[C@@H]3OC1CC(NC(=O)[C@H](CC(C)C)NC(=O)[C@H](CO)NC(=O)[C@H](CCC(N)=O)NC(=O)[C@H](Cc2ccc(O)cc2)NC(=O)[C@H](CO)NC(=O)[C@H](C)NC(=O)[C@H](CCCN)NC(C)=O)C(O)C(C)O1 (stereo not given in full) | 70 | 7.3 | > 100 | 40 | – | 29.7 | 57 | – | – | –
COc1cccc2c1C(=O)c1c(O)c3c(c(O)c1C2=O)C[C@@](O)(C(=O)CO)C[C@@H]3OC1CC(NC(=O)[C@H](CC(C)C)NC(=O)[C@H](CO)NC(=O)[C@@H](CCC(N)=O)NC(=O)[C@H](Cc2ccc(O)cc2)NC(=O)[C@H](CO)NC(=O)[C@H](C)NC(=O)[C@H](CCCN)NC(C)=O)C(O)C(C)O1 (stereo not given in full) | 22 | 85 | > 100 | > 1200 | – | >45.3 | – | 26 | – | –
COc1cccc2c1C(=O)c1c(O)c3c(c(O)c1C2=O)C[C@@](O)(C(=O)CO)C[C@@H]3OC1CC(NC(=O)[C@H](CC(C)C)NC(=O)[C@H](CO)NC(=O)[C@@H](CCC(N)=O)NC(=O)[C@@H](NC(=O)[C@H](CO)NC(=O)[C@H](C)NC(=O)C2CC(O)CN2C(C)=O)C2CCCCC2)C(O)C(C)O1 (stereo not given in full) | 96 | 4.5 | > 100 | 20 | – | 22.7 | – | – | 81 | –
COc1cccc2c1C(=O)c1c(O)c3c(c(O)c1C2=O)C[C@@](O)(C(=O)CO)C[C@@H]3OC1CC(NC(=O)[C@H](CC(C)C)NC(=O)[C@H](CO)NC(=O)[C@H](CO)NC(=O)[C@H](CO)NC(=O)[C@H](CCC(N)=O)NC(=O)[C@H](Cc2ccc(O)cc2)NC(=O)[C@H](CCCCN)NC(C)=O)C(O)C(C)O1 (stereo not given in full) (Ac-KYQSSSL-X1) | 90 | 6.9 | > 100 | 60 | – | 32.6 | – | – | – | 70
